Measurements reported in ChEMBL document CHEMBL3259662 (ACS Med Chem Lett, 2014).
Values after ≈ are worked out from the molar mass of the structure shown. Active and inactive are the calls of the source. The calls are words filed in the database; no cut-off is given here. Peptide text beside a SMILES is read from it. * marks the point of attachment. Boc = CC(C)(C)OC(=O)*; NHBn = c1ccc(CN*)cc1

Legend:
[1] = test system: BT-549; assay: Cytotoxicity against human BT549 cells assessed as cell viability after 48 hrs by neutral red uptake assay; format: cell-based; conditions: bt-549, 48 h
Summary of the method: (§1)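 Neutral red uptake assay in human cancer lines SK-MEL, KB, BT-549 and SK-OV-3 and in noncancerous mammalian kidney cells VERO and LLC-PK1. The highest tested concentration was 10 μg/mL.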

[2] = test system: LLC-PK1; assay: Cytotoxicity against pig LLC-PK1 cells assessed as cell viability after 48 hrs by neutral red uptake assay; format: cell-based, Sus scrofa; conditions: llc-pk1, 48 h; summary of the method: as §1
[3] = Selectivity index, ratio of cytotoxicity for human KB cells to IC50 for Cryptococcus neoformans ATCC 90113; format: toxicity, cell-based; conditions: read-out: Selectivity Index
[4] = test system: KB; assay: Cytotoxicity against human KB cells assessed as cell viability after 48 hrs by neutral red uptake assay; format: cell-based; summary of the method: as §1
[5] = test system: Aspergillus fumigatus; assay: Antifungal activity against Aspergillus fumigatus by CLSI method; format: functional, organism-based
[6] = Selectivity index, ratio of cytotoxicity for human BT549 cells to IC50 for Cryptococcus neoformans ATCC 90113; format: toxicity, cell-based, BT-549; conditions: read-out: Selectivity Index
[7] = test system: SK-MEL; assay: Cytotoxicity against human SK-MEL cells assessed as cell viability after 48 hrs by neutral red uptake assay; format: cell-based; summary of the method: as §1
[8] = Selectivity index, ratio of cytotoxicity for pig LLC-PK1 cells to IC50 for Cryptococcus neoformans ATCC 90113; format: toxicity, cell-based; conditions: read-out: Selectivity Index
[9] = test system: Candida albicans; assay: Antifungal activity against Candida albicans by CLSI method; format: functional, organism-based
[10] = test system: Cryptococcus neoformans; assay: Antifungal activity against Cryptococcus neoformans ATCC 90113 after 70 to 74 hrs by CLSI method; format: functional, organism-based; conditions: for IC50 / MIC: Cryptococcus neoformans, ATCC 90113
Summary of the method: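 Growth inhibition of C. neoformans per the CLSI protocol. […] MIC is the lowest test concentration with no detectable growth. MFC is the lowest concentration killing 100% of the organism.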

[11] = Selectivity index, ratio of cytotoxicity for human SK-MEL cells to IC50 for Cryptococcus neoformans ATCC 90113; format: toxicity, cell-based; conditions: read-out: Selectivity Index
[12] = Selectivity index, ratio of cytotoxicity for African green monkey Vero cells to IC50 for Cryptococcus neoformans ATCC 90113; format: toxicity, cell-based; conditions: read-out: Selectivity Index
[13] = test system: Escherichia coli; assay: Antibacterial activity against Escherichia coli ATCC 35218 after 16 to 20 hrs by CLSI method; format: functional, organism-based
[14] = test system: Pichia kudriavzevii; assay: Antifungal activity against Candida krusei by CLSI method; format: functional, organism-based
[15] = test system: Vero; assay: Cytotoxicity against African green monkey Vero cells assessed as cell viability after 48 hrs by neutral red uptake assay; format: cell-based; conditions: chlorocebus sabaeus; summary of the method: as §1
[16] = test system: Nakaseomyces glabratus; assay: Antifungal activity against Candida glabrata by CLSI method; format: functional, organism-based
[17] = Selectivity index, ratio of cytotoxicity for human SKOV3 cells to IC50 for Cryptococcus neoformans ATCC 90113; format: toxicity, cell-based, SK-OV-3; conditions: read-out: Selectivity Index
[18] = test system: SK-OV-3; assay: Cytotoxicity against human SKOV3 cells assessed as cell viability after 48 hrs by neutral red uptake assay; format: cell-based; conditions: sk-ov-3, 48 h; summary of the method: as §1
[19] = Retention time of the compound by reverse phase HPLC analysis; format: physicochemical
Summary of the method: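 Reverse-phase HPLC on a C-18 column (25 cm × 4.6 mm, 5 μM) at 1 mL/min over 40 min. The gradient ran 85−5% with A = 0.1% TFA in H2O and B = 0.1% TFA in CH3CN. Detection was at 220 nm.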

Compound	Activity [1]	Activity [2]	selectivity ratio [3]	Activity [4]	Activity [5]	selectivity ratio [6]	Activity [7]	selectivity ratio [8]	Activity [9]	MFC100 [10]	IC50 [10]	MIC [10]	selectivity ratio [11]	selectivity ratio [12]	Activity [13]	Activity [14]	Activity [15]	Activity [16]	selectivity ratio [17]	Activity [18]	other results
COC(=O)[C@H](CCCNC(=N)N)NC(=O)[C@H](Cc1c[nH]c(-c2ccc(-c3ccccc3)cc2)n1)NC(=O)[C@@H](N)CCCNC(=N)N	> 10 µg/mL	> 10 µg/mL	> 16.9	> 10 µg/mL	inactive	> 16.9	> 10 µg/mL	> 16.9	inactive	1.25 µg/mL (≈ 1.97 µM)	0.59 µg/mL (≈ 0.931 µM)	1.25 µg/mL (≈ 1.97 µM)	> 16.9	> 16.9	inactive	inactive	> 10 µg/mL	inactive	> 16.9	> 10 µg/mL	
COC(=O)[C@H](CCCNC(=N)N)NC(=O)[C@H](Cc1c[nH]c(-c2ccc(C(C)(C)C)cc2)n1)NC(=O)[C@@H](N)CCCNC(=N)N	> 10 µg/mL	> 10 µg/mL	> 16.3	> 10 µg/mL	inactive	> 16.3	> 10 µg/mL	> 16.3	inactive	1.25 µg/mL (≈ 2.04 µM)	0.61 µg/mL (≈ 0.994 µM)	1.25 µg/mL (≈ 2.04 µM)	> 16.3	> 16.3	inactive	inactive	> 10 µg/mL	inactive	> 16.3	> 10 µg/mL	
Cc1ccc(-c2nc(C[C@H](NC(=O)[C@@H](N)CCCNC(=N)N)C(=O)N[C@@H](CCCNC(=N)N)C(=O)NCc3ccccc3)c[nH]2)cc1	> 10 µg/mL	> 10 µg/mL	> 28.6	> 10 µg/mL	inactive	> 28.6	> 10 µg/mL	> 28.6	inactive	10 µg/mL (≈ 15.5 µM)	0.35 µg/mL (≈ 0.541 µM)	0.63 µg/mL (≈ 0.974 µM)	> 28.6	> 28.6	inactive	inactive	> 10 µg/mL	inactive	> 28.6	> 10 µg/mL	
C[C@@H]1[C@H](O)[C@@H](C)/C=C/C=C/C=C/C=C/C=C/C=C/C=C/[C@H](O[C@@H]2O[C@H](C)[C@@H](O)[C@H](N)[C@@H]2O)C[C@@H]2O[C@](O)(C[C@@H](O)C[C@@H](O)[C@H](O)CC[C@@H](O)C[C@@H](O)CC(=O)O[C@H]1C)C[C@H](O)[C@H]2C(=O)O [AMPHOTERICIN B]										1.25 µg/mL (≈ 1.35 µM)		1.25 µg/mL (≈ 1.35 µM)									
CC(C)(C)OC(=O)N[C@@H](CCCNC(=N)N)C(=O)N[C@@H](Cc1c[nH]cn1)C(=O)N[C@@H](CCCNC(=N)N)C(=O)NCc1ccccc1 (Boc-Arg-His-Arg-NHBn)	> 10 µg/mL	> 10 µg/mL	> 1.8	> 10 µg/mL	inactive	> 1.8	> 10 µg/mL	> 1.8	inactive	10 µg/mL (≈ 15.2 µM)	5.35 µg/mL (≈ 8.15 µM)	10 µg/mL (≈ 15.2 µM)	> 1.8	> 1.8	inactive	inactive	> 10 µg/mL	inactive	> 1.8	> 10 µg/mL	Retention_time [19]: 16.41 min
CC(C)(C)OC(=O)N[C@@H](CCCNC(=N)N)C(=O)N[C@@H](Cc1c[nH]c(-c2ccccc2)n1)C(=O)N[C@@H](CCCNC(=N)N)C(=O)NCc1ccccc1	> 10 µg/mL	> 10 µg/mL	> 14.9	> 10 µg/mL	inactive	> 14.9	> 10 µg/mL	> 14.9	inactive	1.25 µg/mL (≈ 1.71 µM)	0.67 µg/mL (≈ 0.914 µM)	1.25 µg/mL (≈ 1.71 µM)	> 14.9	> 14.9	inactive	inactive	> 10 µg/mL	inactive	> 14.9	> 10 µg/mL	Retention_time [19]: 17.63 min
Cc1ccc(-c2nc(C[C@H](NC(=O)[C@H](CCCNC(=N)N)NC(=O)OC(C)(C)C)C(=O)N[C@@H](CCCNC(=N)N)C(=O)NCc3ccccc3)c[nH]2)cc1	> 10 µg/mL	> 10 µg/mL	> 4.6	> 10 µg/mL	inactive	> 4.6	> 10 µg/mL	> 4.6	inactive	2.5 µg/mL (≈ 3.35 µM)	2.15 µg/mL (≈ 2.88 µM)	2.5 µg/mL (≈ 3.35 µM)	> 4.6	> 4.6	inactive	inactive	> 10 µg/mL	inactive	> 4.6	> 10 µg/mL	Retention_time [19]: 19.41 min
COC(=O)[C@H](CCCNC(=N)N)NC(=O)[C@H](Cc1c[nH]c(-c2ccc(OC)cc2)n1)NC(=O)[C@@H](N)CCCNC(=N)N	> 10 µg/mL	> 10 µg/mL	> 2.5	> 10 µg/mL	inactive	> 2.5	> 10 µg/mL	> 2.5	inactive	5 µg/mL (≈ 8.51 µM)	3.93 µg/mL (≈ 6.69 µM)	5 µg/mL (≈ 8.51 µM)	> 2.5	> 2.5	inactive	inactive	> 10 µg/mL	inactive	> 2.5	> 10 µg/mL	
N=C(N)NCCC[C@H](NC(=O)[C@H](Cc1c[nH]c(-c2ccccc2)n1)NC(=O)[C@@H](N)CCCNC(=N)N)C(=O)NCc1ccccc1	> 10 µg/mL	> 10 µg/mL	> 13.7	> 10 µg/mL	inactive	> 13.7	> 10 µg/mL	> 13.7	inactive	1.25 µg/mL (≈ 1.98 µM)	0.73 µg/mL (≈ 1.15 µM)	1.25 µg/mL (≈ 1.98 µM)	> 13.7	> 13.7	inactive	inactive	> 10 µg/mL	inactive	> 13.7	> 10 µg/mL	
